# Measured values from ChEMBL document CHEMBL4007405 (J Med Chem, 2017).
# Positions of bridges follow the written chain, without caps; N, C: chain ends. Residues, ends and D or L forms follow the SMILES beside them.
# Molecular target: T1, Lethal factor (Bacillus anthracis) (UniProt P15917)
# T1 sequence (whole entry): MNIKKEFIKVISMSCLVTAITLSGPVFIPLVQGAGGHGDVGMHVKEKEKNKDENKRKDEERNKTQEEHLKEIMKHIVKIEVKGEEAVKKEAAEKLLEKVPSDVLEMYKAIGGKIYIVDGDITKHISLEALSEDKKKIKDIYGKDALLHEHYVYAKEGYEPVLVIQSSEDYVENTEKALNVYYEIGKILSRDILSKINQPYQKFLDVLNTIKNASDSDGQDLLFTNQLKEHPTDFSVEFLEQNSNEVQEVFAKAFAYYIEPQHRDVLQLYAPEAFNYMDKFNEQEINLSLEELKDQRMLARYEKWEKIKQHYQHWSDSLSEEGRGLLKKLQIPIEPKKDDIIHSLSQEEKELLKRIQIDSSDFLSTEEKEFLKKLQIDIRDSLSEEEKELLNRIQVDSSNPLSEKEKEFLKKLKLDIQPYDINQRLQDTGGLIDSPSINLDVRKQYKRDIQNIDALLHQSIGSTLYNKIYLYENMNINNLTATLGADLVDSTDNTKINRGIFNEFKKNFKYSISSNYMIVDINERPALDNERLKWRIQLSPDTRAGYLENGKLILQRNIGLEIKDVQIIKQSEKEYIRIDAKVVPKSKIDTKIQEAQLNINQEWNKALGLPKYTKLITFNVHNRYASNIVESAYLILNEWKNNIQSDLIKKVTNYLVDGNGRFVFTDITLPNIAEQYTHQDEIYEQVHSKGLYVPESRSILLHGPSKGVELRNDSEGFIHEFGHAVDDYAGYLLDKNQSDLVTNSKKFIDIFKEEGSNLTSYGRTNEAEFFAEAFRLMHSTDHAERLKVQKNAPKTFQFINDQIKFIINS
# Assay: Inhibition of Bacillus anthracis lethal factor protease preincubated for 30 mins prior to addition of substrate containing fluorescent proteins CyPet and YPet measured every 2 mins for 3 hrs by FRET assay
# Summary of the method: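 Preincubated with peptide from 1 nM to 10 μM for 30 min at room temperature. CyPet–YPet substrate (LF consensus sequence with (GGS)6 linkers) then added to a final 10 nM. FRET read every 2 min for 3 h with excitation at 405 nm and emission ratio It/I0 at 535 nm. Initial velocities fitted to log(inhibitor)–response with variable Hill slope. Run in triplicate.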
row,Compound,inhibition
1,"CC[C@H](C)[C@@H]1NC(=O)[C@@H]2CSSC[C@H](NC(=O)[C@H](CC(=O)O)NC(=O)[C@@H]3CSSC[C@H](NC1=O)C(=O)N[C@@H]([C@@H](C)O)C(=O)N[C@@H](CCCNC(=N)N)C(=O)NCC(=O)N[C@@H](Cc1ccccc1)C(=O)N3)C(=O)N[C@@H](CC(C)C)C(=O)N[C@H]1CSSC[C@H](NC(=O)[C@H](C(C)C)NC(=O)CNC(=O)[C@H](CCCNC(=N)N)NC(=O)[C@H](CCCNC(=N)N)NC1=O)C(=O)N[C@@H](CCCNC(=N)N)C(=O)N2 (cyclo(CDCLCRRGVCRCICTRGF); disulfide 1-14, 3-12, 5-10)",Dose-dependent effect
2,"CC[C@H](C)[C@@H]1NC(=O)[C@@H]2CSSC[C@H](NC(=O)[C@H](CCCNC(=N)N)NC(=O)[C@@H]3CSSC[C@H](NC1=O)C(=O)N[C@@H]([C@@H](C)O)C(=O)N[C@@H](CCCNC(=N)N)C(=O)NCC(=O)N[C@@H](Cc1ccccc1)C(=O)N3)C(=O)N[C@@H](CC(C)C)C(=O)N[C@H]1CSSC[C@H](NC(=O)[C@H](Cc3c[nH]c4ccccc34)NC(=O)CNC(=O)[C@H](CCCNC(=N)N)NC(=O)[C@H](CCCNC(=N)N)NC1=O)C(=O)N[C@@H](CCCNC(=N)N)C(=O)N2 (cyclo(CICTRGFCRCLCRRGWCR); disulfide 1-10, 3-8, 12-17)",Dose-dependent effect
3,"CC[C@H](C)[C@@H]1NC(=O)[C@@H]2CSSC[C@H](NC(=O)[C@H](CCCNC(=N)N)NC(=O)[C@@H]3CSSC[C@H](NC1=O)C(=O)N[C@@H]([C@@H](C)O)C(=O)N[C@@H](CCCNC(=N)N)C(=O)NCC(=O)N[C@@H](Cc1ccccc1)C(=O)N3)C(=O)N[C@@H](CC(C)C)C(=O)N[C@H]1CSSC[C@H](NC(=O)[C@H](Cc3c[nH]c4ccccc34)NC(=O)[C@H](CCCNC(=N)N)NC(=O)[C@H](CCCNC(=N)N)NC(=O)[C@H](CCCNC(=N)N)NC1=O)C(=O)N[C@@H](CCCNC(=N)N)C(=O)N2 (cyclo(CICTRGFCRCLCRRRWCR); disulfide 1-10, 3-8, 12-17)",Dose-dependent effect
4,"CC[C@H](C)[C@@H]1NC(=O)[C@@H]2CSSC[C@H](NC(=O)[C@H](CCCNC(=N)N)NC(=O)[C@@H]3CSSC[C@H](NC1=O)C(=O)N[C@@H]([C@@H](C)O)C(=O)N[C@@H](CCCNC(=N)N)C(=O)NCC(=O)N[C@@H](Cc1ccccc1)C(=O)N3)C(=O)N[C@@H](Cc1c[nH]c3ccccc13)C(=O)N[C@H]1CSSC[C@H](NC(=O)[C@H](Cc3c[nH]c4ccccc34)NC(=O)[C@H](CCCNC(=N)N)NC(=O)[C@H](CCCNC(=N)N)NC(=O)[C@H](CCCNC(=N)N)NC1=O)C(=O)N[C@@H](CCCNC(=N)N)C(=O)N2 (cyclo(CICTRGFCRCWCRRRWCR); disulfide 1-10, 3-8, 12-17)",Dose-dependent effect
5,"C[C@@H](O)[C@@H]1NC(=O)[C@@H]2CSSC[C@H](NC(=O)[C@H](Cc3ccccc3)NC(=O)CNC(=O)[C@H](CCCNC(=N)N)NC1=O)C(=O)N[C@@H](CCCNC(=N)N)C(=O)N[C@H]1CSSC[C@H](NC(=O)[C@H](CCCNC(=N)N)NC(=O)[C@@H]3CSSC[C@H](NC(=O)[C@H](Cc4c[nH]c5ccccc45)NC1=O)C(=O)N[C@@H](CCCNC(=N)N)C(=O)N[C@@H](CCCNC(=N)N)C(=O)N[C@@H](CCCNC(=N)N)C(=O)N[C@@H](Cc1c[nH]c4ccccc14)C(=O)N3)C(=O)N[C@@H](Cc1c[nH]c3ccccc13)C(=O)N2 (cyclo(CRCWCRRRWCRCWCTRGF); disulfide 1-14, 3-12, 5-10)",Dose-dependent effect
6,"C[C@@H](O)[C@@H]1NC(=O)[C@@H]2CSSC[C@H](NC(=O)[C@H](Cc3c[nH]c4ccccc34)NC(=O)CNC(=O)[C@H](CCCNC(=N)N)NC1=O)C(=O)N[C@@H](CCCNC(=N)N)C(=O)N[C@H]1CSSC[C@H](NC(=O)[C@H](CCCNC(=N)N)NC(=O)[C@@H]3CSSC[C@H](NC(=O)[C@H](Cc4c[nH]c5ccccc45)NC1=O)C(=O)N[C@@H](CCCNC(=N)N)C(=O)N[C@@H](CCCNC(=N)N)C(=O)N[C@@H](CCCNC(=N)N)C(=O)N[C@@H](Cc1c[nH]c4ccccc14)C(=O)N3)C(=O)N[C@@H](Cc1c[nH]c3ccccc13)C(=O)N2 (cyclo(CRCWCRRRWCRCWCTRGW); disulfide 1-14, 3-12, 5-10)",Dose-dependent effect
